From PubChem
ASAP1 GAP inh: inhibitors of human ASAP1 ArfGAP activity; ASAP1-stimulated ARF1 GTP hydrolysis, GDP FP detection; actives 0.19% (n = 360,000); Q9ULH1; inhibition, % at 16.5 µM; AID 624377; in the data active = inhibition above about 25%;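 note: 0% = vehicle with enzyme and substrate and 100% = no enzyme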
pPAFAH FP inh: inhibitors of human plasma PAF acetylhydrolase (pPAFAH); recombinant pPAFAH, FP-rhodamine probe fluorescence polarization; actives 1.5% (n = 330,000); Q13093; AID 463082; inhibition, % at 3.39 µM;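 active = inhibition above the mean inhibition across the screen plus 3 SD, cut at about 25% in these data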;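 note: inhibitors block binding of the rhodamine activity-based probe so polarization drops; 0% = enzyme with DMSO and 100% = wells lacking pPAFAH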
ARFGAP1 inh: rat ARFGAP1 inhibition; Arfgap1-stimulated ARF1 GTP hydrolysis, GDP FP detection; inhibition, % at 16.5 µM; AID 651572; actives 0.26% (n = 360,000);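 active = inhibition above a per-plate limit, mean inhibition of low control wells plus 3 SD, cut at about 25% in these data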;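 note: 0% = DMSO wells with enzyme and 100% = wells lacking Arfgap1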
Target sequence (Q62848 1-136 limits assumed): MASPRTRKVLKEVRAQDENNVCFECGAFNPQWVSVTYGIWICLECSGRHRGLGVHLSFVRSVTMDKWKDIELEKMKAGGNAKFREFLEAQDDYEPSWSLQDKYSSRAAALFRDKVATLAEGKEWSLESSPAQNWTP
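Material: rat Arfgap1 catalytic domain, aa 1-136; also added: human ARF1(Δ1-17)-GTP substrate; compound dosing: one concentration, 16.5 µM, DMSO 1.26%; incubation: GTP hydrolysis reaction 2 h at 25 °C; measured by: Tracer-displacement fluorescence polarization with EDTA stop, 620/688 nm; evaluation: % inhibition from polarization; repeats: one replicate per compound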
PAFAH1B2 inh: inhibitors of human PAFAH1B2; actives 1.2% (n = 340,000); recombinant PAFAH1B2, FP-rhodamine activity probe, fluorescence polarization; AID 492953; inhibition, % at 3.39 µM;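 active = inhibition above the mean of all tested compounds plus 3 SD, cut at about 24% in these data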;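 note: 0% = enzyme with DMSO and 100% = wells lacking PAFAH1B2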
Target sequence (P68402 whole entry, looked up): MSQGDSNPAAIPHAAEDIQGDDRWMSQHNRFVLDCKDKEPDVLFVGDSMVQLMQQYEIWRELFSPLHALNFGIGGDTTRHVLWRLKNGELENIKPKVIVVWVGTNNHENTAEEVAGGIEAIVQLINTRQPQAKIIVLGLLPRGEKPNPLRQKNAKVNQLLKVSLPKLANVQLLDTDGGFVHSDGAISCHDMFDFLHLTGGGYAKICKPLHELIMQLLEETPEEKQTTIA
PAFAH2 FP inh: PAFAH2 (human) inhibition | inhibition, % at 3.39 µM | AID 492956 | Q99487 | recombinant PAFAH2, FP-rhodamine activity probe, fluorescence polarization | actives 0.99% (n = 340,000);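 active = inhibition above the mean over all tested compounds plus 3 SD, cut at about 30% in these data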;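 note: inhibitors block probe labeling of enzyme so polarization drops; 0% = enzyme with DMSO and 100% = wells lacking PAFAH2 protein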
PAFAH1B3 FP inh: blocks human PAF acetylhydrolase 1B catalytic subunit 3; Q15102; inhibition, % at 3.39 µM; recombinant PAFAH1B3, FP-rhodamine probe, fluorescence polarization; actives 0.28% (n = 340,000); AID 492972;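 active = inhibition above the screen-wide average of all tested compounds plus 3 SD, cut at about 25% in these data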;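 note: 0% = enzyme with DMSO only and 100% = wells lacking PAFAH1B3 protein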
Target sequence (Q15102 whole entry, looked up): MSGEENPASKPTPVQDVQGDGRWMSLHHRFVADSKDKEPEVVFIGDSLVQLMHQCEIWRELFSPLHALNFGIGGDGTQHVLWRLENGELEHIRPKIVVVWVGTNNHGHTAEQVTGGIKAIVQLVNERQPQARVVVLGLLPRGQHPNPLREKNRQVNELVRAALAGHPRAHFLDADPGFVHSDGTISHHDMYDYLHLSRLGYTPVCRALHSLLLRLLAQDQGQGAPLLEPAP
ARFGAP1 inh conf: rat ARFGAP1 inhibition, confirmed. shares compounds with ARFGAP1 inh. ARFGAP1-stimulated ARF1 GTP hydrolysis, GDP tracer FP. inhibition, % at 16.5 µM. actives 30% (n = 890). AID 651608;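 active = average inhibition over triplicates above the hit cutoff set in the earlier primary screen, cut at about 25% in these data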;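 note: 0% = Arfgap1 plus ARF1-GTP with DMSO and 100% = wells lacking Arfgap1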
Active calls of the source: *; nt = not tested or not shown; + = active, no number. The list is not random: actives were taken first. Their share in the collection is about 2.8%.

SMILES	ASAP1 GAP inh	pPAFAH FP inh	ARFGAP1 inh	PAFAH1B2 inh	PAFAH2 FP inh	PAFAH1B3 FP inh	ARFGAP1 inh conf
COc1cc(Cl)cc(/C=N\NC(=O)c2ccc3c(c2)OCO3)c1O	5	nt	34*	nt	nt	nt	43*
COc1cc(NC(=O)COC(=O)CC2CC3CCC2C3)cc(OC)c1 (centres undefined)	-6	15	18	11	12	0	nt
COc1cc2c(cc1OC)C(Cc1ccc(O)c(Oc3ccc(C[C@H]4c5cc(OC)c(OC)cc5CCN4C)cc3)c1)N(C)CC2 (some centres undefined)	nt	0	nt	nt	nt	nt	nt
COc1ccc(NC(=O)c2cc(-c3cc(Cl)ccc3OC)n[nH]2)cc1OC	11	nt	28*	nt	nt	nt	22
O=c1[nH][nH]cc1C=Nc1ccc(Cl)cc1	-3	1	36*	2	-4	-1	-6
O=C(NC1CCCCC1)c1nn2c(C(F)(F)F)cc(-c3ccco3)nc2c1Br	12	0	-15	1	4	3	nt
COc1cc(C(=O)OC(C)CN2C(C)CCCC2C)cc(OC)c1OC (centres undefined)	2	5	32*	-1	0	-1	-6
Cc1ccc(C(=O)NCC(=O)OCC(=O)Nc2ccc(Cl)cc2C(F)(F)F)cc1C	-1	18	-2	-2	4	9	nt
COc1ccc2oc(C(=O)OCC(=O)N3CC(C)CC(C)C3)c(C)c2c1 (centres undefined)	13	4	31*	8	-2	-1	39*
COc1ccc(-n2c(=O)c3c4c(sc3n3cnnc23)CC(C)CC4)cc1 (centres undefined)	16	4	27*	-2	-1	3	62*
COC(=O)C1=C(C)N(Cc2cccc(C(F)(F)F)c2)C(=NCc2ccc(C(F)(F)F)cc2)NC1c1ccc(C(F)(F)F)cc1 (centres undefined)	19	nt	32*	nt	nt	nt	16
COc1ccc(NC(=O)c2c3c(nc4ccccc24)CCN(Cc2ccccc2)C3)c(OC)c1	8	-2	25*	1	1	6	6
Cc1ccc(Cn2c(-c3nonc3N)nc3ccccc32)cc1	-3	0	6	-5	2	-2	nt
CCC(C)(C)C1CCc2[nH]nc(C(=O)NCC3CC3)c2C1 (centres undefined)	-3	1	-16	20	10	6	nt
NC(=O)COC(=O)CC12CC3CC(CC(C3)C1)C2	4	5	-12	21	4	5	nt
COc1ccc(C(=O)N2CCCC(CCC(=O)N3CCN(c4ccccn4)CC3)C2)cc1 (centres undefined)	-7	20	0	0	4	3	nt
O=C(CNC(=O)c1ccco1)OCC(=O)c1ccc([N+](=O)[O-])cc1	-4	0	9	2	3	10	nt
COc1ccc(NC(=O)COC(=O)c2c3c(nc4ccccc24)CCCC3)cc1Cl	0	-15	27*	-8	-71	-6	14
COc1cc(C(=O)C(=O)N2CCC(Cc3ccccc3)CC2)cc2ccccc12	-6	nt	-3	nt	nt	nt	nt
N#C/C(=C/c1cn[nH]c1-c1cccc(Br)c1)C(=O)O	0	-2	3	5	6	6	nt
Cc1ccc(S(=O)(=O)NC(C(=O)N2CCOCCOCCOCC2)C(C)C)cc1 (centres undefined)	3	4	4	-1	-5	10	nt
COc1cccc(-c2cnc3c(NC(C)=O)cc(-c4cccc(C(=O)NCCN(C)C)c4)cn23)c1	10	nt	44*	nt	nt	nt	18
N/C(Cc1ccc([N+](=O)[O-])cc1)=N\OC(=O)c1ccc([N+](=O)[O-])cc1	4	21	14	1	7	4	nt
Cn1c(C(=O)NCC2CCCO2)cc2c(=O)[nH]c3ccccc3c21 (centres undefined)	15	3	25*	0	-13	4	-3
COc1ccc(NC(=O)CSc2nnc(-c3ccncc3)n2CC2CCCO2)c(OC)c1 (centres undefined)	-4	3	26*	-4	6	-1	-3
SMILES	ASAP1 GAP inh	pPAFAH FP inh	ARFGAP1 inh	PAFAH1B2 inh	PAFAH2 FP inh	PAFAH1B3 FP inh	ARFGAP1 inh conf
COc1ccc(OC)c(NC(=O)COC(=O)CCCN=C2NS(=O)(=O)c3ccccc32)c1	0	-1	9	1	3	8	nt
O=C1NC(=O)/C(=C\c2ccc(OCc3cccc([N+](=O)[O-])c3)cc2)N1	22	10	49*	-2	-1	4	86*
Cc1cc(C)c(S(=O)(=O)N(CC(=O)NCc2cccnc2)C2CCCCC2)c(C)c1	-5	3	30*	-2	8	-3	4
COCCn1c(SCc2nc3sc(C(=O)OC)c(C)c3c(=O)[nH]2)nc2ccccc21	-3	3	8	2	4	12	nt
CCOc1ccc(OCCNC2CCCC2)cc1	-1	-1	-2	3	-6	1	nt
CN(C)c1ccc(O)c2c1CC1CC3[C@@H](N(C)C)C(=O)C(C(N)=O)C(=O)[C@]3(O)C(=O)C1C2=O (some centres undefined)	4	20	0	8	3	16	nt
Cc1ccccc1OCC(=O)N(Cc1cccs1)C1CCS(=O)(=O)C1 (centres undefined)	10	7	25*	4	1	6	-1
CCS(=O)(=O)Nc1cccc(C2=NN(S(=O)(=O)c3ccccc3)C(c3ccco3)C2)c1 (centres undefined)	-14	-3	-9	3	-4	1	nt
C/C(=N\N=C(/N)SC1CC(=O)N(c2ccc(Br)cc2)C1=O)c1cccs1 (centres undefined)	14	22	27*	3	7	4	21
COc1cccc(CCNC(=O)C2CCC(=O)N(C3CC3)C2)c1OC (centres undefined)	14	nt	6	2	1	2	nt
COc1ccc(Br)cc1/C=N/NC(=O)c1cc(Br)ccc1O	nt	5	nt	nt	nt	nt	nt
C[C@@H]1CN([C@@H](C)CO)S(=O)(=O)c2ccc(Br)cc2O[C@H]1CN(C)C(=O)C1CCC1	-5	nt	2	nt	nt	nt	nt
NS(=O)(=O)c1ccc(CCNC(=O)c2cc3ccccc3s2)cc1	-4	-33	-15	0	3	-1	nt
COc1ccc(C(c2oc(CO)cc(=O)c2O)c2oc(CO)cc(=O)c2O)cc1OC	6	-1	27*	4	1	4	1
CN(CC(=O)NCC1CCCO1)S(=O)(=O)c1ccc2ccccc2c1 (centres undefined)	3	nt	32*	nt	nt	nt	1
Cc1cc(C)c(C(O)c2ncc(-c3cccc4ccccc34)[nH]2)c(C)c1 (centres undefined)	-1	nt	8	nt	nt	nt	nt
Cc1noc(C)c1C(=O)NC(Cc1c[nH]c2ccccc12)C(=O)O (centres undefined)	3	9	6	3	5	14	nt
COc1cc2c(cc1OC)C(C)N(C(=O)c1cc3c(s1)-c1ccccc1OC3)CC2 (centres undefined)	4	1	25*	0	4	-3	5
O=C(Nc1ccc(Oc2cccc3ccccc23)cc1)c1ccco1	-7	3	28*	-6	-20	-3	12
COc1ccc(CCNc2oc(-c3cccc4ccccc34)nc2P(=O)(OC)OC)cc1OC	4	3	4	0	-4	8	nt
CC(C(=O)Nc1nc(-c2ccc(F)c(F)c2)cs1)N1C(=O)C2CC=CCC2C1=O (centres undefined)	6	2	27*	7	2	2	2
